Test results published in ChEMBL document CHEMBL4396879, “Conjugation of Short Peptides to Dibenzodiazepinone-Type Muscarinic Acetylcholine Receptor Ligands Determines M2R Selectivity” (J Med Chem, 2019).

Columns and labels:
[1] = molecular target: T1, Muscarinic acetylcholine receptor M1 (Homo sapiens, UniProt P11229); test: Displacement of [3H]-NMS from muscarinic M1 receptor (unknown origin) expressed in mouse A9L cells after 60 mins by scintillation counting method; format: cell-based
T1 sequence (P11229 whole entry): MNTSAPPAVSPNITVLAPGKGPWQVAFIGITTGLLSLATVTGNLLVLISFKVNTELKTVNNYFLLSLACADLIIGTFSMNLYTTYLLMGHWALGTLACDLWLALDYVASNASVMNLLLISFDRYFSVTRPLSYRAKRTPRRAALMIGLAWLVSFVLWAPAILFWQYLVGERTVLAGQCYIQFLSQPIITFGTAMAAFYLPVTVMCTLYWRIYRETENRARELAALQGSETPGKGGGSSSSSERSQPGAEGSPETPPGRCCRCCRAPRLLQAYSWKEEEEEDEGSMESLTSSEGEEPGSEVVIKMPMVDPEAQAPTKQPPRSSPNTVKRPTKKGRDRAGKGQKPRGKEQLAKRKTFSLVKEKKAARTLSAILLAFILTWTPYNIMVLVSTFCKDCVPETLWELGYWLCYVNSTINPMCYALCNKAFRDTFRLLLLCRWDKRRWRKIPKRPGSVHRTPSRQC

[2] = molecular target: T2, Muscarinic acetylcholine receptor M2 (Rattus norvegicus, UniProt P10980); test: Displacement of [3H]-NMS from rat heart muscarinic M2 receptor after 60 mins by scintillation counting method
T2 sequence (P10980 whole entry): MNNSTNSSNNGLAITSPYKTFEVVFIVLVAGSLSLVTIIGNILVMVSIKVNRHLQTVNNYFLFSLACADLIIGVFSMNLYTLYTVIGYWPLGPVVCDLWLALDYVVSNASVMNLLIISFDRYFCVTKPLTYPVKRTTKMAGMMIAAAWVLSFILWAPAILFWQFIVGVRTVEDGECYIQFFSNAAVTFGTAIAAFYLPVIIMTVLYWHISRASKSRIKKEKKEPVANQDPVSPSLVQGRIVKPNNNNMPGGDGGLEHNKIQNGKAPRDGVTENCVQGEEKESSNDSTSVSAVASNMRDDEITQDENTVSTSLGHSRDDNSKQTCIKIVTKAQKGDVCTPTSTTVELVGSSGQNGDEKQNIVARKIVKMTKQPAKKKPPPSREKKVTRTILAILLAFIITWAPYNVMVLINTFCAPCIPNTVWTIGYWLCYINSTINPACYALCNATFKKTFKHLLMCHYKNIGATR

[3] = molecular target: T3, Muscarinic acetylcholine receptor M3 (Homo sapiens, UniProt P20309); test: Displacement of [3H]-NMS from muscarinic M3 receptor (unknown origin) expressed in mouse A9L cell membranes after 60 mins by scintillation counting method
T3 sequence (P20309 whole entry): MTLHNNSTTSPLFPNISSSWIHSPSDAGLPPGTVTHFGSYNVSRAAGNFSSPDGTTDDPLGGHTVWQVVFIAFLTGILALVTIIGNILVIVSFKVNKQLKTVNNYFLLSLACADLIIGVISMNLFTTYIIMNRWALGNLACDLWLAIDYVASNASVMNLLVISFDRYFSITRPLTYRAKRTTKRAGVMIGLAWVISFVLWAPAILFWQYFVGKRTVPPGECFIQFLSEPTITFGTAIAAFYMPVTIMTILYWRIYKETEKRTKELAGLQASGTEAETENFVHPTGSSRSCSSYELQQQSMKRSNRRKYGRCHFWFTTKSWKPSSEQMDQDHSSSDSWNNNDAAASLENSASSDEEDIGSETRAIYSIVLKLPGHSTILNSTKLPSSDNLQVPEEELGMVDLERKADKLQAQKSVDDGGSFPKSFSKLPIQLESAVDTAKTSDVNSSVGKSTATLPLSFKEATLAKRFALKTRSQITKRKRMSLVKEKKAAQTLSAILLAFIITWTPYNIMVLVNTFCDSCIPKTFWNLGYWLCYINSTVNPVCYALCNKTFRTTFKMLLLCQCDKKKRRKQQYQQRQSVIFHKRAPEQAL

[4] = Displacement of [3H]-NMS from muscarinic M4 receptor in mouse/rat NG108-15 cells after 60 mins by scintillation counting method; format: cell-based
[5] = Selectivity ratio of Ki for muscarinic M1 receptor (unknown origin) expressed in mouse A9L cell membranes to Ki for rat heart muscarinic M2 receptor; format: cell-based
[6] = Selectivity ratio of Ki for muscarinic M3 receptor (unknown origin) expressed in mouse A9L cell membranes to Ki for rat heart muscarinic M2 receptor; format: cell-based
[7] = Selectivity ratio of Ki for muscarinic M4 receptor in mouse/rat NG108-15 cells to Ki for rat heart muscarinic M2 receptor; format: cell-based
[8] = molecular target: T1, Muscarinic acetylcholine receptor M1; test: Binding affinity to muscarinic M1 receptor (unknown origin) expressed in CHO cells; format: cell-based
How it was run: (§1)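 [3H]NMS competition binding on intact CHO-hMxR cells in L15 medium with 1% BSA, 3 h at 22 ± 1 °C with gentle shaking. [3H]NMS was 0.2 nM (M1, M2, M3), 0.1 nM (M4) or 0.3 nM (M5). […] Cells were lysed in urea/acetic acid/Triton and counted by liquid scintillation. Ki from Cheng-Prusoff. Triplicates, ≥3 experiments.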

[9] = molecular target: T3, Muscarinic acetylcholine receptor M3; test: Binding affinity to muscarinic M3 receptor (unknown origin) expressed in CHO cells; format: cell-based; how it was run: as §1
[10] = molecular target: T4, Muscarinic acetylcholine receptor M4 (Homo sapiens, UniProt P08173); test: Binding affinity to muscarinic M4 receptor (unknown origin) expressed in CHO cells; format: cell-based; how it was run: as §1
T4 sequence (P08173 whole entry): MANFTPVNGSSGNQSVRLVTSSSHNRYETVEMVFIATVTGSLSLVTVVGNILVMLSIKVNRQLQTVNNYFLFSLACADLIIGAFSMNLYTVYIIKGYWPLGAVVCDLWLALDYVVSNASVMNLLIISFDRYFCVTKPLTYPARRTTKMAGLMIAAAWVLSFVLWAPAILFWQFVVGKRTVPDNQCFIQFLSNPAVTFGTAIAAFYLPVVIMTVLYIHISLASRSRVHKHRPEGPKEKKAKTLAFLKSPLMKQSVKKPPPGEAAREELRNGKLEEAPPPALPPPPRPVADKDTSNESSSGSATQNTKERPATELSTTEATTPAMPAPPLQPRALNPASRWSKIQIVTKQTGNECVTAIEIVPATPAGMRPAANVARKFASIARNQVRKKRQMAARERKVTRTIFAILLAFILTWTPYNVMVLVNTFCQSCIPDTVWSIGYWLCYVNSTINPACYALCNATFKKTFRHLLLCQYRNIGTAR

[11] = molecular target: T5, Muscarinic acetylcholine receptor M5 (Homo sapiens, UniProt P08912); test: Binding affinity to muscarinic M5 receptor (unknown origin) expressed in CHO cells; format: cell-based; how it was run: as §1
T5 sequence (P08912 whole entry): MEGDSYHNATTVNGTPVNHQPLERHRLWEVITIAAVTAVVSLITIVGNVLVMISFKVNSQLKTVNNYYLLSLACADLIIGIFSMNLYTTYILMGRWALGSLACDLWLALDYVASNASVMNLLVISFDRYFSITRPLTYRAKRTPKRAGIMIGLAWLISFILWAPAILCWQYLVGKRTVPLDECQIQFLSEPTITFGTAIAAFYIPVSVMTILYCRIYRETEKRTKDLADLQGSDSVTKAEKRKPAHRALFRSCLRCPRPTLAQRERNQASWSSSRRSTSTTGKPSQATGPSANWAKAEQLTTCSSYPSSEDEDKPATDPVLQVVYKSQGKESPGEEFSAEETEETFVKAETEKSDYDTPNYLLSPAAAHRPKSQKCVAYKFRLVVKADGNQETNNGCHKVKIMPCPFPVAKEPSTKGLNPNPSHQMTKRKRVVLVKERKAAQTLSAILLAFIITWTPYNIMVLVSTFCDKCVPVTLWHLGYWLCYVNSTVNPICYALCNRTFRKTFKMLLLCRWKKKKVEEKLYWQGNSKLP

[12] = molecular target: T1, Muscarinic acetylcholine receptor M1; test: Displacement of [3H]-NMS from human muscarinic M1 receptor expressed in CHO-K9 cells after 3 hrs by microbeta2 scintillation counting method; format: cell-based; how it was run: as §1
[13] = molecular target: T6, Muscarinic acetylcholine receptor M2 (Homo sapiens, UniProt P08172); test: Displacement of [3H]-NMS from human muscarinic M2 receptor expressed in CHO-K9 cells after 3 hrs by microbeta2 scintillation counting method; format: cell-based; how it was run: as §1
T6 sequence (P08172 whole entry): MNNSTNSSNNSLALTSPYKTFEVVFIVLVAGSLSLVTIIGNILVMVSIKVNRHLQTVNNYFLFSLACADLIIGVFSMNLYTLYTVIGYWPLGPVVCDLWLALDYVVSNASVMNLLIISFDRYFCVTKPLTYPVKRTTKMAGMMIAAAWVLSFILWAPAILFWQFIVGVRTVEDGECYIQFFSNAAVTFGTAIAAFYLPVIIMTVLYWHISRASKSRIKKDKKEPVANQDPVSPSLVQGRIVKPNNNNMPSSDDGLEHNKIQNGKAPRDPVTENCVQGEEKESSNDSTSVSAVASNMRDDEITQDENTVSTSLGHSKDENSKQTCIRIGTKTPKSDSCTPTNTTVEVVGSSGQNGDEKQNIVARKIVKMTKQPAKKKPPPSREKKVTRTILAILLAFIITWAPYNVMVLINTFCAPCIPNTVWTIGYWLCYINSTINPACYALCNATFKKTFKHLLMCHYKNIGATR

[14] = molecular target: T3, Muscarinic acetylcholine receptor M3; test: Displacement of [3H]-NMS from human muscarinic M3 receptor expressed in CHO-K9 cells after 3 hrs by microbeta2 scintillation counting method; format: cell-based; how it was run: as §1
[15] = molecular target: T4, Muscarinic acetylcholine receptor M4; test: Displacement of [3H]-NMS from human muscarinic M4 receptor expressed in CHO-K9 cells after 3 hrs by microbeta2 scintillation counting method; format: cell-based; how it was run: as §1
[16] = molecular target: T5, Muscarinic acetylcholine receptor M5; test: Displacement of [3H]-NMS from human muscarinic M5 receptor expressed in CHO-K9 cells after 3 hrs by microbeta2 scintillation counting method; format: cell-based; how it was run: as §1
[17] = molecular target: Muscarinic acetylcholine receptors; M1 & M2 (Homo sapiens) (UniProt P11229+P08172); test: Selectivity ratio of Ki for human muscarinic M1 receptor expressed in CHO-K9 cells to Ki for human muscarinic M2 receptor expressed in CHO-K9 cells; format: cell-based
How it was run: (§2)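 Ratio of mean Ki values. Each Ki came from an individual [3H]NMS competition experiment at the given CHO-hMxR subtype, converting IC50 to Ki by Cheng-Prusoff before averaging.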

[18] = molecular target: Muscarinic acetylcholine receptors; M2 & M3 (Homo sapiens) (UniProt P20309+P08172); test: Selectivity ratio of Ki for human muscarinic M3 receptor expressed in CHO-K9 cells to Ki for human muscarinic M2 receptor expressed in CHO-K9 cells; format: cell-based; how it was run: as §2
[19] = molecular target: Muscarinic acetylcholine receptor M2 and M4 (Homo sapiens) (UniProt P08173+P08172); test: Selectivity ratio of Ki for human muscarinic M4 receptor expressed in CHO-K9 cells to Ki for human muscarinic M2 receptor expressed in CHO-K9 cells; format: cell-based; how it was run: as §2
[20] = molecular target: Muscarinic acetylcholine receptor M2 and M5 (Homo sapiens) (UniProt P08172+P08912); test: Selectivity ratio of Ki for human muscarinic M5 receptor expressed in CHO-K9 cells to Ki for human muscarinic M2 receptor expressed in CHO-K9 cells; format: cell-based; how it was run: as §2
[21] = Stability of the compound in human plasma:PBS of pH 7.4 (1:2) assessed as intact compound at 100 uM incubated for 1 hr by LC-MS analysis; format: ADME, cell-free; settings: plasma diluted with PBS (1:2), read-out: Stability
How it was run: (§3)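 Compound added at 100 μM (from 5 mM stock in acetonitrile/0.04% TFA 3:7) to heparinized human plasma/PBS pH 7.4 (1:2 v/v) with 10 μM 1-methyl-D-tryptophan as internal standard. Incubated shaking at 37 °C in triplicate. Aliquots were EtOH/acetonitrile-precipitated and analysed by RP-HPLC at 220 nm, with recovery correction against four-point calibrations.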

[22] = Stability of the compound in human plasma used as 1:2 ratio of plasma to pH 7.4 PBS assessed as intact compound at 100 uM incubated for 6 hr […]; format: ADME, cell-free; settings: plasma diluted with PBS (1:2), read-out: Stability
[23] = Stability of the compound in human plasma used as 1:2 ratio of plasma to pH 7.4 PBS assessed as intact compound at 100 uM incubated for 24 hr […]; format: ADME, cell-free; settings: plasma diluted with PBS (1:2), read-out: Stability
[24] = Stability of the compound in human plasma used as 1:2 ratio of plasma to pH 7.4 PBS assessed as intact compound at 100 uM incubated for 48 hr by LC-MS analysis; format: ADME, cell-free; settings: plasma diluted with PBS (1:2), read-out: Stability; how it was run: as §3

CCN(CC)CCCCC1CCN(CC(=O)N2c3ccccc3NC(=O)c3ccccc32)CC1
Ki [1]: 3.98 nM
Ki [2]: 0.316 nM
Ki [3]: 10 nM
pKi [4]: 8.7
Ratio Ki [5]: 13
Ratio Ki [6]: 37
Ratio Ki [7]: 7

CCN(CC)CCCCC1CCN(CC(=O)N2c3ccccc3C(=O)Nc3cccnc32)CC1
Ki [8]: 50.1 nM
Ki [9]: 100 nM
Ki [10]: 7.94 nM
Ki [11]: 1260 nM

CC(=O)N[C@@H](CCCNC(=N)N)C(=O)N[C@@H](CCCCN)C(=O)NCC(=O)NCCCCC1CCN(CC(=O)N2c3ccccc3NC(=O)c3ccccc32)CC1
Ki [12]: 22.9 nM
Ki [13]: 1.48 nM
Ki [14]: 776 nM
Ki [15]: 17.4 nM
Ki [16]: 363 nM
Ratio Ki [17]: 15
Ratio Ki [18]: 620
Ratio Ki [19]: 11
Ratio Ki [20]: 260
remaining at 1 h, 100 µM [21]: > 99%
remaining at 6 h, 100 µM [22]: > 99%
remaining at 24 h, 100 µM [23]: > 99%
remaining at 48 h, 100 µM [24]: 83%
